Measured values: ChEMBL document CHEMBL4477197, “Antitumor Activity of Spicatoside A by Modulation of Autophagy and Apoptosis in Human Colorectal Cancer Cells” (J Nat Prod, 2016)
pIC50: −log10 of the molar value.

Experiments:
[1] = system: SK-HEP1; experiment: Antiproliferative activity against human SKHEP1 cells after 24 to 72 hrs by SRB assay; assay type: functional, cell-based
In short: (§1)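 Cells from ATCC were grown at 37 °C in 5% CO2, in RPMI 1640 (A549, HCT116, SNU-638) or DMEM (MDA-MB-231, SK-HEP-1, MRC5) with 10% FBS. They were seeded at 6 × 10^3 cells/well for 24 h, then exposed for 72 h. Cells were TCA-fixed, stained with 0.4% SRB, and read at 515 nm against day-zero plates. IC50 came from nonlinear regression, as means ± SD.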

[2] = system: HCT-116; experiment: Antiproliferative activity against human HCT116 cells after 24 to 72 hrs by SRB assay; assay type: functional, cell-based; in short: as §1
[3] = system: A549; experiment: Antiproliferative activity against human A549 cells after 24 to 72 hrs by SRB assay; assay type: functional, cell-based; in short: as §1
[4] = system: SNU-638; experiment: Antiproliferative activity against human SNU638 cells after 24 to 72 hrs by SRB assay; assay type: functional, cell-based; in short: as §1
[5] = system: MDA-MB-231; experiment: Antiproliferative activity against human MDA-MB-231 cells after 24 to 72 hrs by SRB assay; assay type: functional, cell-based; in short: as §1
[6] = system: MRC5; experiment: Antiproliferative activity against human MRC5 cells after 24 to 72 hrs by SRB assay; assay type: cell-based; in short: as §1

Compound: Cc1c2ccncc2c(C)c2c1[nH]c1ccccc12 [ELLIPTECINE]
- pIC50 [1]: 6.40
- pIC50 [2]: 6.00
- pIC50 [3]: 6.40
- pIC50 [4]: 5.57
- pIC50 [5]: 7.00
- pIC50 [6]: 5.89
